Source: paper PMC12138107 (Acta Pharmaceutica Sinica. B, 2025)

Test system: L02 cells
Assay: In vitro cytotoxicity assay on normal L02 cells
Format: cell-based
Settings: 10 μmol/L, 24 h, CCK8
In short: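 L02 cells grown in DMEM with 10% FBS and 1% penicillin-streptomycin at 37 °C, 5% CO2. Seeded at 5 × 10^3 cells/well, then 24 h before test compound at 10 μmol/L was added for another 24 h. Medium removed, 10% CCK8 added for 1 h at 37 °C. Absorbance read and viability calculated.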

COc1nc(OCc2cccc(-c3ccccc3)c2C)ccc1CNCCNC(C)=O [BMS-202]
Cytotoxicity on normal L02 cells: obvious cytotoxicity
